The source made the active and inactive calls. No cut-off for these calls is given here.
What was measured:
L1210 [1] = assay: Cell cycle arrest in mouse L1210 cell line by accumulation at G2/M phase at 5 uM after 24 hrs; assay type: functional
Procedure, shortened: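 L1210 cells in RPMI 1640 with 2 mM L-glutamine, penicillin, streptomycin and 20% heat-inactivated horse serum, 5% CO2, 37 °C, exposed to several drug concentrations. Cells fixed in 70% ethanol, washed, stained 30 min at room temperature with propidium iodide plus RNAse in PBS, then flow cytometry. Read-out is percentage of cells in each cycle phase after 24 h exposure.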

NCI/ADR-RES = assay: Antitumor activity against human NCI/ADRRES cell line; assay type: functional
Procedure, shortened: (§1)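 Human tumour cell line panel. GI50 is the concentration giving 50% growth inhibition, averaged over at least two determinations. LC50 is the concentration killing 50% of cells in a […] assay.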

Hs-578T = assay: Antitumor activity against human HS578T cell line; assay type: functional; procedure, shortened: as §1
OVCAR-3 = assay: Antitumor activity against human OVCAR-3 cell line; assay type: functional; procedure, shortened: as §1
NCI-H460 = assay: Antitumor activity against human NCI-H460 cell line; assay type: functional; procedure, shortened: as §1
NCI-H522 = assay: Antitumor activity against human NCI-H522 cell line; assay type: functional; procedure, shortened: as §1
COLO 205 = assay: Antitumor activity against human Colo205 cell line; assay type: functional; procedure, shortened: as §1
HCC 2998 = assay: Antitumor activity against human HCC2998 cell line; assay type: functional; details: read-out: LC50 (the source's name); procedure, shortened: as §1
HCT-116 = assay: Antitumor activity against human HCT116 cell line; assay type: functional; procedure, shortened: as §1
HCT-15 = assay: Antitumor activity against human HCT15 cell line; assay type: functional; procedure, shortened: as §1
KM12 = assay: Antitumor activity against human KM12 cell line; assay type: functional; procedure, shortened: as §1
SW-620 = assay: Antitumor activity against human SW620 cell line; assay type: functional
Procedure, shortened: (§2)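 Human tumour cell lines from a selected panel. GI50 is the concentration giving 50% growth inhibition, averaged from at least two determinations. LC50 is the concentration killing 50% of cells in a […] assay.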

SF-268 = assay: Antitumor activity against human SF268 cell line; assay type: functional; procedure, shortened: as §1
SF-295 = assay: Antitumor activity against human SF295 cell line; assay type: functional; procedure, shortened: as §1
SF-539 = assay: Antitumor activity against human SF539 cell line; assay type: functional; procedure, shortened: as §1
SNB-75 = assay: Antitumor activity against human SNB75 cell line; assay type: functional; details: read-out: LC50 (the source's name); procedure, shortened: as §2
Malme-3M = assay: Antitumor activity against human MALME3M cell line; assay type: functional; procedure, shortened: as §1
M14 = assay: Antitumor activity against human M14 cell line; assay type: functional; procedure, shortened: as §1
SK-MEL-2 = assay: Antitumor activity against human SKMEL2 cell line; assay type: functional; procedure, shortened: as §1
SK-MEL-28 = assay: Antitumor activity against human SKMEL28 cell line; assay type: functional; procedure, shortened: as §1
UACC-62 = assay: Antitumor activity against human UACC62 cell line; assay type: functional; procedure, shortened: as §2
UACC-257 = assay: Antitumor activity against human UACC257 cell line; assay type: functional; procedure, shortened: as §2
OVCAR-4 = assay: Antitumor activity against human OVCAR4 cell line; assay type: functional; procedure, shortened: as §1
L1210 [2] = assay: Cytotoxicity against mouse L1210 cell line; assay type: cell-based; details: Mus musculus, L1210
Procedure, shortened: (§3)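 Cells grown at 37 °C under 5% CO2 in medium with 2 mM L-glutamine, penicillin, streptomycin and 20% heat-inactivated horse serum. Drug in DMSO (0.5% final) added to exponentially growing cells seeded at 0.8 × 10^5 cells/mL. Coulter counting in quadruplicate at 48 h (L1210) or 96 h (HT-29). IC50 from probit of % growth inhibition versus log dose; four independent runs in triplicate.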

HT-29 = assay: Cytotoxicity against human HT29 cell line; assay type: cell-based; procedure, shortened: as §3
[3] = Effect on DNA sequence recognition assessed by DNase I footprinting assay; assay type: functional
Homo sapiens = organism: Homo sapiens; assay: Inhibition of topoisomerase 2 assessed by DNA cleavage complex formation assay
Procedure, shortened: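 Cleavage complex formed on pYRG plasmid DNA by human topoisomerase II purified from placenta. Linear DNA product quantified by densitometry relative to ellipticine.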

CCRF-CEM = assay: Antitumor activity against human CCRF-CEM cell line; assay type: functional; procedure, shortened: as §1
HL-60 = assay: Antitumor activity against human HL60 cell line; assay type: functional; procedure, shortened: as §1
K562 = assay: Antitumor activity against human K562 cell line; assay type: functional; procedure, shortened: as §1
MOLT-4 = assay: Antitumor activity against human MOLT4 cell line; assay type: functional; procedure, shortened: as §1
RPMI-8226 = assay: Antitumor activity against human RPMI8226 cell line; assay type: functional; procedure, shortened: as §1
A549 = assay: Antitumor activity against human A549 cell line; assay type: functional; procedure, shortened: as §1
EKVX = assay: Antitumor activity against human EKVX cell line; assay type: functional; procedure, shortened: as §1
HOP-92 = assay: Antitumor activity against human HOP92 cell line; assay type: functional; procedure, shortened: as §1
NCI-H226 = assay: Antitumor activity against human NCI-H226 cell line; assay type: functional; procedure, shortened: as §1
NCI-H23 = assay: Antitumor activity against human NCI-H23 cell line; assay type: functional; procedure, shortened: as §1
786-0 = assay: Antitumor activity against human 7860 cell line; assay type: functional; procedure, shortened: as §1
A498 = assay: Antitumor activity against human A498 cell line; assay type: functional; procedure, shortened: as §1
OVCAR-8 = assay: Antitumor activity against human OVCAR8 cell line; assay type: functional; procedure, shortened: as §1
ACHN = assay: Antitumor activity against human ACHN cell line; assay type: functional; procedure, shortened: as §1
CAKI-1 = assay: Antitumor activity against human CAKI1 cell line; assay type: functional; procedure, shortened: as §1
RXF 393 = assay: Antitumor activity against human RXF393 cell line; assay type: functional; procedure, shortened: as §1
UO-31 = assay: Antitumor activity against human UO31 cell line; assay type: functional; procedure, shortened: as §2
PC-3 = assay: Antitumor activity against human PC3 cell line; assay type: functional; procedure, shortened: as §1
DU-145 = assay: Antitumor activity against human DU145 cell line; assay type: functional; procedure, shortened: as §1
MCF7 = assay: Antitumor activity against human MCF7 cell line; assay type: functional; procedure, shortened: as §1
BT-549 = assay: Antitumor activity against human BT549 cell line; assay type: functional; procedure, shortened: as §1
[4] = read-out: LC50 (the source's name)

CCCCc1c2c(c(C)c3c1C(=O)OC3)Oc1ccccc1O2
Activity (L1210 [1]): 67%
GI50 (NCI/ADR-RES): 0.437 µM
CC50 (NCI/ADR-RES; [4]): 100 µM
GI50 (Hs-578T): 0.363 µM
CC50 (Hs-578T; [4]): 100 µM
GI50 (OVCAR-3): 0.525 µM
CC50 (OVCAR-3; [4]): 100 µM
GI50 (NCI-H460): 0.372 µM
CC50 (NCI-H460; [4]): 100 µM
GI50 (NCI-H522): 0.234 µM
CC50 (NCI-H522; [4]): 100 µM
GI50 (COLO 205): 0.741 µM
CC50 (COLO 205; [4]): 100 µM
CC50 (HCC 2998): 40 µM
GI50 (HCT-116): 0.38 µM
CC50 (HCT-116; [4]): 50 µM
GI50 (HCT-15): 0.589 µM
CC50 (HCT-15; [4]): 100 µM
GI50 (KM12): 0.49 µM
CC50 (KM12; [4]): 100 µM
GI50 (SW-620): 0.525 µM
CC50 (SW-620; [4]): 100 µM
GI50 (SF-268): 0.977 µM
CC50 (SF-268; [4]): 100 µM
GI50 (SF-295): 0.447 µM
CC50 (SF-295; [4]): 100 µM
GI50 (SF-539): 0.339 µM
CC50 (SF-539; [4]): 10 µM
CC50 (SNB-75): 90 µM
GI50 (Malme-3M): 0.447 µM
CC50 (Malme-3M; [4]): 100 µM
GI50 (M14): 0.603 µM
CC50 (M14; [4]): 100 µM
GI50 (SK-MEL-2): 0.363 µM
CC50 (SK-MEL-2; [4]): 100 µM
GI50 (SK-MEL-28): 39.8 µM
CC50 (SK-MEL-28; [4]): 100 µM
GI50 (UACC-62): 0.49 µM
CC50 (UACC-62; [4]): 100 µM
GI50 (UACC-257): 0.302 µM
CC50 (UACC-257; [4]): 100 µM
GI50 (OVCAR-4): 1.95 µM
CC50 (OVCAR-4; [4]): 100 µM
IC50 (L1210 [2]): 2.4 µM
IC50 (HT-29): 0.58 µM
Activity [3]: inactive
Activity (Homo sapiens): inactive
GI50 (CCRF-CEM): 0.501 µM
CC50 (CCRF-CEM; [4]): 100 µM
GI50 (HL-60): 0.245 µM
CC50 (HL-60; [4]): 100 µM
GI50 (K562): 0.38 µM
CC50 (K562; [4]): 100 µM
GI50 (MOLT-4): 0.447 µM
CC50 (MOLT-4; [4]): 100 µM
GI50 (RPMI-8226): 0.759 µM
CC50 (RPMI-8226; [4]): 100 µM
GI50 (A549): 0.603 µM
CC50 (A549; [4]): 70 µM
GI50 (EKVX): 2.95 µM
CC50 (EKVX; [4]): 100 µM
GI50 (HOP-92): 5.75 µM
CC50 (HOP-92; [4]): 100 µM
GI50 (NCI-H226): 1.86 µM
CC50 (NCI-H226; [4]): 100 µM
GI50 (NCI-H23): 2.63 µM
CC50 (NCI-H23; [4]): 100 µM
GI50 (786-0): 0.562 µM
CC50 (786-0; [4]): 50 µM
GI50 (A498): 0.776 µM
CC50 (A498; [4]): 100 µM
GI50 (OVCAR-8): 3.55 µM
CC50 (OVCAR-8; [4]): 100 µM
GI50 (ACHN): 3.72 µM
CC50 (ACHN; [4]): 100 µM
GI50 (CAKI-1): 26.3 µM
CC50 (CAKI-1; [4]): 100 µM
GI50 (RXF 393): 0.977 µM
CC50 (RXF 393; [4]): 100 µM
GI50 (UO-31): 2.24 µM
CC50 (UO-31; [4]): 100 µM
GI50 (PC-3): 0.437 µM
CC50 (PC-3; [4]): 100 µM
GI50 (DU-145): 1.82 µM
CC50 (DU-145; [4]): 100 µM
GI50 (MCF7): 1.23 µM
CC50 (MCF7; [4]): 100 µM
GI50 (BT-549): 21.4 µM
CC50 (BT-549; [4]): 100 µM

From ChEMBL document CHEMBL1139834, “Synthesis and structure-activity relationships of new benzodioxinic lactones as potential anticancer drugs” (J Med Chem, 2007)
